Source: PubChem
SKKanGAS inh – SKKanGAS growth inhibition | AID 1662 | 300,000 compounds, 1.3% hits | inhibition, % at 7.5 µM | S. pyogenes SKKanGAS, kanamycin growth, BacTiter-Glo, 6 h;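 active = mean replicate score, as percent of positive control median, at least 50; inconclusive = mean below 50 but one replicate at or above 50; inactive = mean and every replicate below 50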;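 note: strain carries kanamycin resistance gene driven by streptokinase promoter and grows in 40 µg/ml kanamycin; loss of luminescence reflects streptokinase promoter inhibition or plain growth inhibition; 0% = median of DMSO wells and 100% = positive control at its reference dose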
Lmaj promast – inhibitors of Leishmania major promastigote growth. inhibition, % at 10 µM. 200,000 compounds, 9% hits. Leishmania major promastigotes, resazurin fluorescence viability; in the data active = inhibition above about 50%;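 note: promastigotes grown with compound for 44 hours at 28 °C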
T cruzi inh – blocks replication of Trypanosoma cruzi. 300,000 compounds, 1.4% hits. AID 1885. T. cruzi beta-gal in NIH3T3, luminescence, 90 h. inhibition, % (concentration not given with the values);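 active = mean inhibition across valid replicates above about 55%, limit read from the data; inconclusive = mean below that limit but half or more replicates reach it; inactive = mean below it, under half of replicates reach it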;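 note: signal also drops with host cell toxicity which is not excluded here; 0% = plate median of DMSO wells and 100% = zero luminescence signal; higher percent means less beta-gal luminescence so fewer parasites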
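Material: NIH/3T3 host cells with β-galactosidase reporter T. cruzi; Input: 5,000 host fibroblasts per well; Medium: DMEM, 2% fetal bovine serum; Compound: 50 nL DMSO compound solution per well; Schedule: 3 h host attachment, then at least 90 h co-culture; Detection: luminescent β-galactosidase signal after 60 min lysis.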
Beta apoptosis – beta cell apoptosis inhibition; INS-1E cytokine-induced death, ATP luminescence, 48 h; percent of positive-control rescue, neutral wells zero; protection from apoptosis, % (test concentration not listed); 300,000 compounds, 0.8% hits;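 active = Every replicate reaches about 75%, or at least half do and their mean reaches it too, limit read from the data; inconclusive = At least half of replicates reach the limit but their mean does not; inactive = Under half of replicates reach the limit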;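 note: 0% = cytokine-treated negative control wells and 100% = positive control rescue; higher means more ATP so stronger rescue from cytokine killing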
Mdm2-MdmX inh – disrupts the human Mdm2-MdmX interaction | AID 485346 | 330,000 compounds, 3% hits | SaOS-2 split-luciferase Mdm2/MdmX complementation, luminescence | inhibition, % at 8 µM | O15151+Q00987;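 active = inhibition of at least 50% at 8 µM in the primary screen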
Target sequence (O15151 whole entry, looked up): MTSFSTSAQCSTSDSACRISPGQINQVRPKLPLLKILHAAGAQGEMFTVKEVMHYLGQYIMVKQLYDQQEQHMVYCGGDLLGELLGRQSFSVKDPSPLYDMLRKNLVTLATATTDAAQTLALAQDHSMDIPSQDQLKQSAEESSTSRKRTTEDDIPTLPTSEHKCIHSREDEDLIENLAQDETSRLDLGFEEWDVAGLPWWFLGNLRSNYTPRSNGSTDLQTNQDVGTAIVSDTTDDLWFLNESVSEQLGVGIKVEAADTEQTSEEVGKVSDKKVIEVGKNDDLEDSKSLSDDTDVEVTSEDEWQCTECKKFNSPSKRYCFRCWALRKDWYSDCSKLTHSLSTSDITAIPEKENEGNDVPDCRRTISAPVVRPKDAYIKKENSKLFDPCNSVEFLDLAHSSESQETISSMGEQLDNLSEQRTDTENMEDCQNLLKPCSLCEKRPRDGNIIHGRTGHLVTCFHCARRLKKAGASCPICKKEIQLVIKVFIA
Target sequence (Q00987 whole entry, looked up): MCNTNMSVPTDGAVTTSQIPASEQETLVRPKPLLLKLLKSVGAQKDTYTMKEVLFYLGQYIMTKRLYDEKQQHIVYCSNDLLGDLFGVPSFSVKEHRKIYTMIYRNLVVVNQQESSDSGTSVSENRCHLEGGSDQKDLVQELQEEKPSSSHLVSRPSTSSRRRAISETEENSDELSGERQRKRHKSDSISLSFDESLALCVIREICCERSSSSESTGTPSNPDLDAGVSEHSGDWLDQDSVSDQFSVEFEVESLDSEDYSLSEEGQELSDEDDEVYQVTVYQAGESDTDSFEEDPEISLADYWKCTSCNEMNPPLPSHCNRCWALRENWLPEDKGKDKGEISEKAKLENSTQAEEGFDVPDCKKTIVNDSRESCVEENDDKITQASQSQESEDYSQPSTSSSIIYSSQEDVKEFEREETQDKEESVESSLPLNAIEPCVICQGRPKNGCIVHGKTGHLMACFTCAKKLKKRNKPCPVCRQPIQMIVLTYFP
CSC inhib – cancer stem cell inhibition. AID 2717. cancer stem cell-like cells viability, luminescence. inhibition, % at 7.5 µM. 300,000 compounds, 1.1% hits; in the data active = inhibition above about 75%; inconclusive = no clear call, values can overlap the other calls; tested in HMLE shEcad cells
Mdm2-MdmX conf – human Mdm2/MdmX binding inhibition, confirmed | shares compounds with Mdm2-MdmX inh | luminescent assay | inhibition, % at 8 µM | 10,000 compounds, 55% hits; in the data active = inhibition above about 40%
FLuc counter – inhibits full-length luciferase, flagging false Mdm2/MdmX hits | SaOS-2 full-length luciferase counterscreen, luminescence | AID 504607 | 6,200 compounds, 77% hits | shares compounds with Mdm2-MdmX inh | inhibition, % at 8 µM;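 active = mean inhibition at 8 µM reaching about 37%, which flags the compound as non-specific, limit read from the data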;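 note: p53-null SaOS-2 cells with luciferase driven by a doxycycline-inducible promoter; compound on cells about two nights before reading with doxycycline added after day one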
Starred values were filed as active, the others as inactive. In the library only some 9.4% were active in any assay of this set; here they are far more common.

Cc1nnc(NC(=O)c2sc3nc(-c4cccs4)cc(C(F)(F)F)c3c2N)s1 was read as SKKanGAS inh 21, Lmaj promast -3, T cruzi inh -11, Beta apoptosis 4, Mdm2-MdmX inh 10 and CSC inhib 36.
For CC1CCCCN1CC(=O)Nc1ccc(N2CCCCCC2)cc1 (stereo not given) the results were SKKanGAS inh -18, Lmaj promast 25, T cruzi inh 14, Beta apoptosis 2, Mdm2-MdmX inh 1 and CSC inhib 39.
For CCCn1nnc(NC(=O)C(C)C)n1 the results were SKKanGAS inh 1, T cruzi inh 1, Beta apoptosis -3, Mdm2-MdmX inh 5 and CSC inhib -16.
`COc1cccc(NC(=O)Nc2ccc3c(c2)N(C)C(=O)CS3)c1` gave SKKanGAS inh -3, Lmaj promast 59*, T cruzi inh 11, Beta apoptosis -2, Mdm2-MdmX inh 50*, CSC inhib -19 and Mdm2-MdmX conf 27.
`O=C(O)CCSCCCN1C(=O)c2cccc3cccc(c23)C1=O` gave SKKanGAS inh -9, Lmaj promast -4, T cruzi inh 4, Beta apoptosis -11, Mdm2-MdmX inh -27 and CSC inhib -7.
CCN(CC)CCCNC(=O)c1sc2ncn(CC(=O)Nc3ccc(C)c(Cl)c3)c(=O)c2c1C was read as SKKanGAS inh 13, Lmaj promast 11, T cruzi inh 50, Beta apoptosis -4, Mdm2-MdmX inh 53*, CSC inhib -3 and Mdm2-MdmX conf 21.
COc1ccc(Cl)cc1C(=O)CSc1nnnn1C1CCCC1 was read as Lmaj promast 7, Beta apoptosis 1, Mdm2-MdmX inh 6 and CSC inhib -2.
`COc1cccc(OCc2cc(C(=O)N(C)CCOc3ccc(C)cc3)no2)c1` gave SKKanGAS inh -7, T cruzi inh 15 and Mdm2-MdmX inh -73.
Screening COC(=O)c1cc(C)nc2c1C(=O)C(=O)C=C2N1CCOCC1 returned SKKanGAS inh 45, T cruzi inh 67*, Beta apoptosis 104*, Mdm2-MdmX inh 65*, CSC inhib 51 and Mdm2-MdmX conf 26.
COc1cc2c(=O)n(Cc3ccco3)c(=O)n(CC(=O)c3cccc(Br)c3)c2cc1OC was read as SKKanGAS inh 5, Lmaj promast 1, T cruzi inh 18, Beta apoptosis 19, Mdm2-MdmX inh 50*, CSC inhib -4 and Mdm2-MdmX conf 25.
Screening CCCCNC(=O)C(c1ccc(OCC(=O)OC)c(C(=O)OC)c1)N(CCOC)C(=O)CCCCCN1C(=O)NC(c2ccc(-c3ccccc3)cc2)C(C(=O)OCc2ccccc2)=C1C (stereo not given) returned SKKanGAS inh 25, T cruzi inh 21, Beta apoptosis -2, Mdm2-MdmX inh 100*, CSC inhib 125*, Mdm2-MdmX conf 66* and FLuc counter 11.
Screening CC1(C)Cc2c(sc(NC(=O)COc3cccc4ccccc34)c2C#N)C(C)(C)N1 returned SKKanGAS inh 2, T cruzi inh 9, Beta apoptosis 10, Mdm2-MdmX inh 98*, CSC inhib 14, Mdm2-MdmX conf 100* and FLuc counter 51*.
`Cc1nn(-c2ccccc2)c(C)c1NC(=O)COC(=O)c1ccc(Cl)c(S(N)(=O)=O)c1` gave SKKanGAS inh -1, T cruzi inh -14, Beta apoptosis 3, Mdm2-MdmX inh 19 and CSC inhib -17.
COC(=O)c1ccc(COc2ccc(-c3nnn(CC(N)=O)n3)cc2)cc1 was read as SKKanGAS inh -7, Lmaj promast 0, T cruzi inh -2, Beta apoptosis -1, Mdm2-MdmX inh 56*, CSC inhib 8 and Mdm2-MdmX conf 11.
Screening O/C(=C\c1nc2ccccc2[nH]1)c1cccs1 returned SKKanGAS inh 24, T cruzi inh 4, Beta apoptosis -5 and Mdm2-MdmX inh -39.
For CCCc1cc(=O)n2c([nH]c3ccccc32)c1C#N the results were SKKanGAS inh 8, Lmaj promast 25, T cruzi inh 11, Beta apoptosis 24, Mdm2-MdmX inh 8 and CSC inhib 35.
C=C[C@H](Cc1ccccc1)N(Cc1ccccc1)S(=O)(=O)N(Cc1ccccc1)[C@H](C=C)Cc1ccccc1 was read as Beta apoptosis 82*, Mdm2-MdmX inh 90*, CSC inhib 21, Mdm2-MdmX conf 63* and FLuc counter 86*.
Oc1ccc(-c2cc(-c3ccc(O)cc3)nc(-c3ccccc3)n2)cc1 was read as SKKanGAS inh 103*, T cruzi inh 55*, Beta apoptosis -1, Mdm2-MdmX inh 83*, CSC inhib 105* and Mdm2-MdmX conf 29.
Screening CC12CCC(c3c(C(=O)O)nn(-c4ccccc4)c31)C2(C)C (stereo not given) returned SKKanGAS inh 0, Lmaj promast -5, T cruzi inh -13, Beta apoptosis -2, Mdm2-MdmX inh 15 and CSC inhib 0.
For CCOC(=O)c1sc(NC(=O)CN2C(=O)c3cccc4cccc(c34)C2=O)nc1C the results were SKKanGAS inh -3, Lmaj promast 16, T cruzi inh 2, Beta apoptosis -5, Mdm2-MdmX inh 73*, CSC inhib 7 and Mdm2-MdmX conf 13.
`Cc1ccc(C(=O)NC(=S)Nc2cc(C(F)(F)F)ccc2Cl)cc1` gave SKKanGAS inh -9, Lmaj promast -6, T cruzi inh -16, Beta apoptosis 5, Mdm2-MdmX inh 55*, CSC inhib 1 and Mdm2-MdmX conf -14.
Oc1cc(-c2ccncc2)cc2cccnc12 was read as Beta apoptosis 46, Mdm2-MdmX inh 91*, Mdm2-MdmX conf 66* and FLuc counter 52*.
Screening CCn1c(SCc2c(Cl)cccc2Cl)nc2nc3c(cc2c1=O)CCCC3 returned SKKanGAS inh 26, T cruzi inh 29, Beta apoptosis 28, Mdm2-MdmX inh 64*, CSC inhib 30, Mdm2-MdmX conf 63* and FLuc counter 36.
Oc1ccc(Br)cc1-c1cc(-c2ccc(Cl)cc2)n[nH]1 was read as SKKanGAS inh 27, Lmaj promast -2, T cruzi inh -24, Beta apoptosis 92*, Mdm2-MdmX inh 85*, CSC inhib 53, Mdm2-MdmX conf 32 and FLuc counter 6.
